Experiments:
[1] = tested on: PANC-1 lysate; assay: Cleavage assay of SAPE-labeled ADAM9 bacteria with PANC-1 lysate; format: biochemical, human; details: highest PANC-1 lysate concentration, 3 h, FACS; dose-dependent
Procedure, shortened: (§1)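 ADAM9 substrate-displaying bacteria were subcultured 1:100 in LB for 45 min at 37 °C, induced with 0.04% arabinose for 1 h, then labeled with SAPE (final […]) for 1 h. 10^7 bacteria were incubated for 3 h with thrombin (final 75 nM) or dilutions of sonicated PANC-1 lysate, with PBS or reaction buffer as controls. After two PBS washes, SAPE-positive bacteria were counted by flow cytometry, with unlabeled bacteria as the negative control.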

[2] = target: rMMP9 (Homo sapiens, UniProt P14780); assay: Cleavage assay of SAPE-labeled ADAM9 bacteria with rMMP9, alone or with S3304; format: biochemical; details: 200 nM rMMP9, 3 h, FACS
Sequence of rMMP9 (P14780 94-707, species assumed): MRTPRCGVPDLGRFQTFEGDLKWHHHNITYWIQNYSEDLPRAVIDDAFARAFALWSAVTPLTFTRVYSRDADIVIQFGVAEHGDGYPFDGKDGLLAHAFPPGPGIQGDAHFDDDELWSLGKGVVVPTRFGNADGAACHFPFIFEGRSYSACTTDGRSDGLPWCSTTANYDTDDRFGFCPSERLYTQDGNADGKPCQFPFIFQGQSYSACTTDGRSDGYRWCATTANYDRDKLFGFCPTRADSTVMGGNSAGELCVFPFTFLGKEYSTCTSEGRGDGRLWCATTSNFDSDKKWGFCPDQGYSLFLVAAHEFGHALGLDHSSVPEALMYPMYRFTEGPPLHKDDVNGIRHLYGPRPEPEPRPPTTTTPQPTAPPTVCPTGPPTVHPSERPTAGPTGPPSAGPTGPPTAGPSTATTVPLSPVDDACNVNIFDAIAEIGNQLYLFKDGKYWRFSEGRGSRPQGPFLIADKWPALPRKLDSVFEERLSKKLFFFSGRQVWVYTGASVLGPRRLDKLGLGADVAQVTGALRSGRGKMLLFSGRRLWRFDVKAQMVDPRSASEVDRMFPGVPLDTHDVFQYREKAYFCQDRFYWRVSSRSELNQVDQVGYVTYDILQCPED

[3] = target: thrombin (Homo sapiens, UniProt P00734); assay: Cleavage assay of SAPE-labeled ADAM9 bacteria with thrombin; format: biochemical; details: 75 nM thrombin, 3 h, FACS
Procedure, shortened: as §1

Sequence: PLAQAVRSSK [ADAM9 substrate]
- ADAM9 substrate cleavage by PANC-1 lysate (loss of SAPE-positive bacteria) [1]: near-complete
- effect on SAPE-positivity of ADAM9 bacteria [2]: greatly reduced SAPE-positivity
- effect on fluorescence of SAPE-labeled ADAM9 bacteria [3]: did not reduce fluorescence

Source: paper PMC11579016 (Oncogenesis, 2024)
